Reference: ChEMBL document CHEMBL1255404, “Spread of OXA-48-encoding plasmid in Turkey and beyond” (2010)
Values after ≈ are worked out from the molar mass of the structure shown.

What was measured:
Format in all cases: functional
Escherichia coli [1] = experiment: Antimicrobial activity against Escherichia coli isolate J53 harboring p5A containing beta-lactamase OXA-48 located within transposon Tn1999 by Etest method in presence of beta-lactamase inhibitor clavulanic acid
Outline: (§1)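 β-Lactam MICs read with Etest strips. Strains are E. coli J53 recipient and J53 transconjugants carrying OXA-48-positive plasmids recovered from clinical enterobacterial isolates.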

Klebsiella pneumoniae [2] = experiment: Antimicrobial activity against Klebsiella pneumoniae isolate Kp11978 expressing beta-lactamase OXA-48, SHV-2a and TEM-1 by Etest method in presence of beta-lactamase inhibitor clavulanic acid
Outline: (§2)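 MICs of β-lactams read from Etest strips. The test organisms are carbapenem-resistant, OXA-48-positive clinical Enterobacteriaceae isolates recovered from Turkey, Lebanon, Egypt, France and Belgium.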

Escherichia coli [3] = experiment: Antimicrobial activity against Escherichia coli isolate J53 harboring pL containing beta-lactamase OXA-48 located within transposon Tn1999.2 by Etest method; outline: as §1
Klebsiella pneumoniae [4] = experiment: Antimicrobial activity against Klebsiella pneumoniae isolate KpI-2 expressing beta-lactamase OXA-48 and CTX-M-15 by Etest method in presence of beta-lactamase inhibitor clavulanic acid; outline: as §2
Klebsiella pneumoniae [5] = experiment: Antimicrobial activity against Klebsiella pneumoniae isolate Kp6A expressing beta-lactamase OXA-48 and TEM-150 by Etest method
Escherichia coli [6] = experiment: Antimicrobial activity against Escherichia coli isolate J53 harboring pI-2 containing beta-lactamase OXA-48 located within transposon Tn1999.2 by Etest method in presence of beta-lactamase inhibitor clavulanic acid; outline: as §1
Escherichia coli [7] = experiment: Antimicrobial activity against Escherichia coli isolate J53 harboring pBb containing beta-lactamase OXA-48 located within transposon Tn1999.2 by Etest method; outline: as §1
Escherichia coli [8] = experiment: Antimicrobial activity against Escherichia coli isolate J53 harboring pEcA containing beta-lactamase OXA-48 located within transposon Tn1999.2 by Etest method in presence of beta-lactamase inhibitor clavulanic acid; outline: as §1
Escherichia coli [9] = experiment: Antimicrobial activity against Escherichia coli isolate J53 by Etest method; outline: as §1
Klebsiella pneumoniae [10] = experiment: Antimicrobial activity against Klebsiella pneumoniae isolate KpL expressing beta-lactamase OXA-48 by Etest method in presence of beta-lactamase inhibitor clavulanic acid; outline: as §2
Klebsiella pneumoniae [11] = experiment: Antimicrobial activity against Klebsiella pneumoniae isolate KpI-1 expressing beta-lactamase OXA-48 and CTX-M-15 by Etest method
Klebsiella pneumoniae [12] = experiment: Antimicrobial activity against Klebsiella pneumoniae isolate Kp5A expressing beta-lactamase OXA-48 and SHV-5 by Etest method
Klebsiella pneumoniae [13] = experiment: Antimicrobial activity against Klebsiella pneumoniae isolate KpBIC expressing beta-lactamase OXA-48 by Etest method in presence of beta-lactamase inhibitor clavulanic acid; outline: as §2
Klebsiella pneumoniae [14] = experiment: Antimicrobial activity against Klebsiella pneumoniae isolate KpB expressing OXA-48 and CTX-M-15 by Etest method in presence of beta-lactamase inhibitor clavulanic acid; outline: as §2
Klebsiella pneumoniae [15] = experiment: Antimicrobial activity against Klebsiella pneumoniae isolate KpI-1 expressing beta-lactamase OXA-48 and CTX-M-15 by Etest method in presence of beta-lactamase inhibitor clavulanic acid; outline: as §2
Escherichia coli [16] = experiment: Antimicrobial activity against Escherichia coli isolate J53 harboring pEnc1 containing beta-lactamase OXA-48 located within transposon Tn1999 by Etest method; outline: as §1
Enterobacter cloacae [17] = experiment: Antimicrobial activity against Enterobacter cloacae isolate 2 expressing beta-lactamase OXA-48 and SHV-5 by Etest method
Klebsiella pneumoniae [18] = experiment: Antimicrobial activity against Klebsiella pneumoniae isolate KpBEL expressing beta-lactamase OXA-48 by Etest method; outline: as §2
Escherichia coli [19] = experiment: Antimicrobial activity against Escherichia coli isolate J53 harboring pI-1 containing beta-lactamase OXA-48 located within transposon Tn1999.2 by Etest method; outline: as §1
Escherichia coli [20] = experiment: Antimicrobial activity against Escherichia coli isolate A expressing beta-lactamase OXA-48 and TEM-150 by Etest method in presence of beta-lactamase inhibitor clavulanic acid; outline: as §2
Escherichia coli [21] = experiment: Antimicrobial activity against Escherichia coli isolate J53 harboring p6A containing beta-lactamase OXA-48 located within transposon Tn1999 by Etest method; outline: as §1
Klebsiella pneumoniae [22] = experiment: Antimicrobial activity against Klebsiella pneumoniae isolate KpE expressing beta-lactamase OXA-48 and CTX-M-15 by Etest method in presence of beta-lactamase inhibitor clavulanic acid; outline: as §2
Citrobacter freundii [23] = experiment: Antimicrobial activity against Citrobacter freundii isolate expressing beta-lactamase OXA-48 by Etest method
Klebsiella pneumoniae [24] = experiment: Antimicrobial activity against Klebsiella pneumoniae isolate KpBEL expressing beta-lactamase OXA-48 by Etest method in presence of beta-lactamase inhibitor clavulanic acid; outline: as §2
Escherichia coli [25] = experiment: Antimicrobial activity against Escherichia coli isolate J53 harboring pBEL containing beta-lactamase OXA-48 located within transposon Tn1999.2 by Etest method; outline: as §1
Citrobacter freundii [26] = experiment: Antimicrobial activity against Citrobacter freundii isolate expressing beta-lactamase OXA-48 by Etest method in presence of beta-lactamase inhibitor clavulanic acid; outline: as §2
Enterobacter cloacae [27] = experiment: Antimicrobial activity against Enterobacter cloacae isolate 1 expressing beta-lactamase OXA-48 and SHV-5 by Etest method
Escherichia coli [28] = experiment: Antimicrobial activity against Escherichia coli isolate J53 harboring pL containing beta-lactamase OXA-48 located within transposon Tn1999.2 by Etest method in presence of beta-lactamase inhibitor clavulanic acid; outline: as §1
Klebsiella pneumoniae [29] = experiment: Antimicrobial activity against Klebsiella pneumoniae isolate KpL expressing beta-lactamase OXA-48 by Etest method
Escherichia coli [30] = experiment: Antimicrobial activity against Escherichia coli isolate J53 harboring pEnc2 containing beta-lactamase OXA-48 located within transposon Tn1999 by Etest method; outline: as §1
Escherichia coli [31] = experiment: Antimicrobial activity against Escherichia coli isolate A expressing beta-lactamase OXA-48 and TEM-150 by Etest method
Escherichia coli [32] = experiment: Antimicrobial activity against Escherichia coli isolate J53 harboring p3A containing beta-lactamase OXA-48 located within transposon Tn1999 by Etest method in presence of beta-lactamase inhibitor clavulanic acid; outline: as §1
Escherichia coli [33] = experiment: Antimicrobial activity against Escherichia coli isolate J53 harboring pEnc1 containing beta-lactamase OXA-48 located within transposon Tn1999 by Etest method in presence of beta-lactamase inhibitor clavulanic acid; outline: as §1
Escherichia coli [34] = experiment: Antimicrobial activity against Escherichia coli isolate J53 harboring p7A containing beta-lactamase OXA-48 located within transposon Tn1999 by Etest method; outline: as §1
Escherichia coli [35] = experiment: Antimicrobial activity against Escherichia coli isolate J53 harboring pCF containing beta-lactamase OXA-48 located within transposon Tn1999 by Etest method; outline: as §1
Klebsiella pneumoniae [36] = experiment: Antimicrobial activity against Klebsiella pneumoniae isolate Kp7A expressing beta-lactamase OXA-48 by Etest method; outline: as §2
Escherichia coli [37] = experiment: Antimicrobial activity against Escherichia coli isolate J53 harboring pCF containing beta-lactamase OXA-48 located within transposon Tn1999 by Etest method in presence of beta-lactamase inhibitor clavulanic acid; outline: as §1
Escherichia coli [38] = experiment: Antimicrobial activity against Escherichia coli isolate TOP10 harboring pPR containing beta-lactamase and TEM-101 by Etest method in presence of beta-lactamase inhibitor clavulanic acid
Outline: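 β-Lactam MICs read with Etest strips. Strains are E. coli TOP10 host and TOP10 transformants made with plasmid DNA extract when conjugation failed. Transformants were selected on LB agar with ticarcillin 50 μg/ml.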

Escherichia coli [39] = experiment: Antimicrobial activity against Escherichia coli isolate J53 harboring pEnc2 containing beta-lactamase OXA-48 located within transposon Tn1999 by Etest method in presence of beta-lactamase inhibitor clavulanic acid; outline: as §1

| Structure (SMILES) | MIC (Escherichia coli [1]) | MIC (Klebsiella pneumoniae [2]) | MIC (Escherichia coli [3]) | MIC (Klebsiella pneumoniae [4]) | MIC (Klebsiella pneumoniae [5]) | MIC (Escherichia coli [6]) | MIC (Escherichia coli [7]) | MIC (Escherichia coli [8]) | MIC (Escherichia coli [9]) | MIC (Klebsiella pneumoniae [10]) | MIC (Klebsiella pneumoniae [11]) | MIC (Klebsiella pneumoniae [12]) | MIC (Klebsiella pneumoniae [13]) | MIC (Klebsiella pneumoniae [14]) | MIC (Klebsiella pneumoniae [15]) | MIC (Escherichia coli [16]) | MIC (Enterobacter cloacae [17]) | MIC (Klebsiella pneumoniae [18]) | MIC (Escherichia coli [19]) | MIC (Escherichia coli [20]) | also measured |
| --- | --- | --- | --- | --- | --- | --- | --- | --- | --- | --- | --- | --- | --- | --- | --- | --- | --- | --- | --- | --- | --- |
| CC1(C)S[C@@H]2[C@H](NC(=O)[C@H](C(=O)O)c3ccsc3)C(=O)N2[C@H]1C(=O)O [TICARCILLIN] | > 512 µg/mL | > 512 µg/mL | > 256 µg/mL | > 512 µg/mL | > 512 µg/mL | > 512 µg/mL | > 512 µg/mL | > 256 µg/mL | 2 µg/mL (≈ 5.2 µM) | > 256 µg/mL | > 512 µg/mL | > 512 µg/mL | > 512 µg/mL | > 512 µg/mL | > 512 µg/mL | > 512 µg/mL | > 512 µg/mL | > 256 µg/mL | > 512 µg/mL | > 256 µg/mL | MIC (Escherichia coli [21]): > 512 µg/mL; MIC (Klebsiella pneumoniae [22]): > 512 µg/mL; MIC (Citrobacter freundii [23]): > 512 µg/mL; MIC (Klebsiella pneumoniae [24]): > 256 µg/mL; MIC (Escherichia coli [25]): > 256 µg/mL; MIC (Citrobacter freundii [26]): > 512 µg/mL; MIC (Enterobacter cloacae [27]): > 512 µg/mL; MIC (Escherichia coli [28]): > 256 µg/mL; MIC (Klebsiella pneumoniae [29]): > 256 µg/mL; MIC (Escherichia coli [30]): > 512 µg/mL; MIC (Escherichia coli [31]): > 256 µg/mL; MIC (Escherichia coli [32]): > 512 µg/mL; MIC (Escherichia coli [33]): > 512 µg/mL; MIC (Escherichia coli [34]): > 512 µg/mL; MIC (Escherichia coli [35]): > 512 µg/mL; MIC (Klebsiella pneumoniae [36]): > 512 µg/mL; MIC (Escherichia coli [37]): > 512 µg/mL; MIC (Escherichia coli [38]): > 256 µg/mL; MIC (Escherichia coli [39]): > 512 µg/mL |
| CC1(C)S[C@@H]2[C@H](NC(=O)[C@H](N)c3ccc(O)cc3)C(=O)N2[C@H]1C(=O)O [AMOXICILLIN] | > 512 µg/mL | > 512 µg/mL | > 256 µg/mL | > 512 µg/mL | > 512 µg/mL | > 512 µg/mL | > 512 µg/mL | > 256 µg/mL | 4 µg/mL (≈ 10.9 µM) | > 256 µg/mL | > 512 µg/mL | > 512 µg/mL | > 512 µg/mL | > 512 µg/mL | > 512 µg/mL | > 512 µg/mL | > 512 µg/mL | > 256 µg/mL | > 512 µg/mL | > 256 µg/mL | MIC (Escherichia coli [21]): > 512 µg/mL; MIC (Klebsiella pneumoniae [22]): > 512 µg/mL; MIC (Citrobacter freundii [23]): > 512 µg/mL; MIC (Klebsiella pneumoniae [24]): > 256 µg/mL; MIC (Escherichia coli [25]): > 256 µg/mL; MIC (Citrobacter freundii [26]): > 512 µg/mL; MIC (Enterobacter cloacae [27]): > 512 µg/mL; MIC (Escherichia coli [28]): > 256 µg/mL; MIC (Klebsiella pneumoniae [29]): > 256 µg/mL; MIC (Escherichia coli [30]): > 512 µg/mL; MIC (Escherichia coli [31]): > 256 µg/mL; MIC (Escherichia coli [32]): > 512 µg/mL; MIC (Escherichia coli [33]): > 512 µg/mL; MIC (Escherichia coli [34]): > 512 µg/mL; MIC (Escherichia coli [35]): > 512 µg/mL; MIC (Klebsiella pneumoniae [36]): > 512 µg/mL; MIC (Escherichia coli [37]): > 512 µg/mL; MIC (Escherichia coli [38]): > 256 µg/mL; MIC (Escherichia coli [39]): > 512 µg/mL |
